Our source for the IC50 and Ki values is ChEMBL document CHEMBL1159052 (Bioorg Med Chem, 2010).

The target of test [1] is T1, Neuronal acetylcholine receptor; alpha4/beta2 (Rattus norvegicus, UniProt P09483+P12390). In words: Antagonist activity at alpha4beta2 nAChR in rat brain synaptosomes assessed as inhibition of nicotine-induced 86Rb+ efflux by liquid scintillation spectrophotometry. Format: functional, subcellular.
The target of test [2] is Sodium-dependent serotonin transporter (Rattus norvegicus, UniProt P31652). In words: Inhibition of [3H]5HT uptake at SERT in rat brain hippocampal synaptosomes by liquid scintillation spectrophotometry. Format: subcellular, Hippocampus. A digest of the protocol: (§1)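 Synaptosomes were striatal for [3H]DA and hippocampal for [3H]5-HT, as P2 pellets in oxygenated Krebs with pargyline and ascorbate (pH 7.4), protein 400 μg/ml. Drug at […] was preincubated 10 min at 34 °C, then 10 nM tritiated substrate was added for 10 min. Uptake was stopped with ice-cold buffer and filtered on GF/B. Nonspecific uptake used 10 μM nomifensine (DA) or 10 μM fluoxetine (5-HT). Duplicates; IC50 by curve fit; Ki by Cheng-Prusoff.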
Chain of Sodium-dependent serotonin transporter (P31652 whole entry): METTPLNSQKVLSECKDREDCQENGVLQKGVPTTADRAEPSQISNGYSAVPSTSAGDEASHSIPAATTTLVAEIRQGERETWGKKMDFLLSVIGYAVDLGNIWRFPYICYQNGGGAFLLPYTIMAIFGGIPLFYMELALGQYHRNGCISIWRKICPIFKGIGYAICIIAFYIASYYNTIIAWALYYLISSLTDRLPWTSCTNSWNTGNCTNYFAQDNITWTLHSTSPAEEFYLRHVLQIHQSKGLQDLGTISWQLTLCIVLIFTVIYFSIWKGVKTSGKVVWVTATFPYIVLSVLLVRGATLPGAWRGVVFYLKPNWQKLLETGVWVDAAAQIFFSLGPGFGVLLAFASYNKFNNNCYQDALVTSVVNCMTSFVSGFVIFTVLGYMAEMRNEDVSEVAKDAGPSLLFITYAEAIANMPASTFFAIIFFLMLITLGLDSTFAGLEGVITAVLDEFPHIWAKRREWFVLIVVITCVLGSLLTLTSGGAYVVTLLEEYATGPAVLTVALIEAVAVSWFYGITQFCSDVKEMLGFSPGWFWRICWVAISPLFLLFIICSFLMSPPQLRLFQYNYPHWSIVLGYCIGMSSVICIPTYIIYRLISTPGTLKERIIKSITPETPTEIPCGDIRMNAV

The target in test [3] is T2, Synaptic vesicular amine transporter (Rattus norvegicus, UniProt Q01827). In words: Displacement of [3HDTBZ from VMAT2 in rat whole brain vesicles by liquid scintillation spectrophotometry. A digest of the protocol:
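Vesicles came from rat whole brain minus cerebellum, by hypotonic lysis and 100,000g pelleting, in HEPES/potassium-tartrate/MgSO4 buffer at pH 7.5, 15 μg protein per 100 μl. Final radioligand was 3 nM [3H]MTBZ or [3H]DTBZ, run in duplicate. […] Samples were filtered on PEI-soaked GF/B. Ki values come from at least four independent experiments.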

Test [4] can be described thus: Displacement of [3H]MLA from alpha7 nAChR in rat brain homogenate by liquid scintillation spectrophotometry. Format: tissue-based. The procedure, abridged: (§2)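 Membranes came from whole brain minus cortex and cerebellum, washed in Krebs-HEPES buffer at pH 7.5, 100–140 μg protein per tube. IC50 came from a curve fit; Ki by Cheng-Prusoff. At least four experiments, each in duplicate.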

Test [5] deals with T1, Neuronal acetylcholine receptor; alpha4/beta2. In words: Displacement of [3H]nicotine from alpha4beta2 nAChR in rat brain homogenate by liquid scintillation spectrophotometry. Format: tissue-based. The procedure, abridged: as §2
Test [6] has as its target Sodium-dependent dopamine transporter (Rattus norvegicus, UniProt P23977). In words: Inhibition of [3H]DA uptake at DAT in rat brain striatal synaptosomes by liquid scintillation spectrophotometry. The format is subcellular. The procedure, abridged:
as §1

The target of test [7] is T2, Synaptic vesicular amine transporter. The test is described as follows: Displacement of [3H]MTBZ from VMAT2 in rat whole brain vesicles by liquid scintillation spectrophotometry. The procedure, abridged:
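Vesicles came from rat whole brain minus cerebellum, by hypotonic lysis and 100,000g pelleting, in HEPES/potassium-tartrate/MgSO4 buffer at pH 7.5, 15 μg protein per 100 μl. Final radioligand was 3 nM [3H]MTBZ or [3H]DTBZ, run in duplicate. Samples were filtered on PEI-soaked GF/B. Ki values come from at least four independent experiments.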

Test [8] addresses Synaptic vesicular amine transporter (Homo sapiens, UniProt Q05940). In words: Binding affinity to VMAT2 receptor.

pIC50, pKi: −log10 of the molar value.

Chain of Sodium-dependent dopamine transporter (P23977 whole entry): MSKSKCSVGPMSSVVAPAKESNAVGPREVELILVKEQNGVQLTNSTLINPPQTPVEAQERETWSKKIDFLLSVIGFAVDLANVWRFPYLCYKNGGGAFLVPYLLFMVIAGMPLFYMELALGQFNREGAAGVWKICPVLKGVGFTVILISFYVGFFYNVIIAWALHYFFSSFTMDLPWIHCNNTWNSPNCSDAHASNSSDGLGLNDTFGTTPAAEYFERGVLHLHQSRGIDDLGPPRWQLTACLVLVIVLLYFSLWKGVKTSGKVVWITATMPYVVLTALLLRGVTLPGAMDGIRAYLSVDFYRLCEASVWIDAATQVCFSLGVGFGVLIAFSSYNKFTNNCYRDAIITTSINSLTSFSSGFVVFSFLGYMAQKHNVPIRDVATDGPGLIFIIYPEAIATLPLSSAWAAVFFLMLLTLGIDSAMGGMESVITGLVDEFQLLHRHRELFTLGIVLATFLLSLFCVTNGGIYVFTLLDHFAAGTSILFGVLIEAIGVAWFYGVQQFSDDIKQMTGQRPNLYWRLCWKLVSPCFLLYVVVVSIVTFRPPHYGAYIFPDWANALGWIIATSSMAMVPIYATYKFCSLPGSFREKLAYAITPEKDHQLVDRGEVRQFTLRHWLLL
T1 sequence (P09483 whole entry): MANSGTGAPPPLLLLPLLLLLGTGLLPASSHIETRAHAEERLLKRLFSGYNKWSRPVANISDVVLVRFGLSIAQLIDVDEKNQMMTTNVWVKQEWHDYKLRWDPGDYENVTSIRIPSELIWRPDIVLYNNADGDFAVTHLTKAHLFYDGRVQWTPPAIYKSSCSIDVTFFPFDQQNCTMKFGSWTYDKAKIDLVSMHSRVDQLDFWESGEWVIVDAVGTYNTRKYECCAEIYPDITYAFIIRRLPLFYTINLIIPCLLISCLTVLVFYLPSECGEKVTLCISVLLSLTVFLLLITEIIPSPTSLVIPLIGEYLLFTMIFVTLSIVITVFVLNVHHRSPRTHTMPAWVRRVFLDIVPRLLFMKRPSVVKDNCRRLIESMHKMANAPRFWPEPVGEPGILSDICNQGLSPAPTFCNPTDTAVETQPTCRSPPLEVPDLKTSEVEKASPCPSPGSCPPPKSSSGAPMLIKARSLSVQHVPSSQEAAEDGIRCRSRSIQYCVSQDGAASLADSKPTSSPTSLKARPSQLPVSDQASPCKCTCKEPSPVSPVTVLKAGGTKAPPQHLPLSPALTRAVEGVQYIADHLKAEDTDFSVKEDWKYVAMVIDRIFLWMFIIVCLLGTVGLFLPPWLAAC
T1 sequence (P12390 whole entry): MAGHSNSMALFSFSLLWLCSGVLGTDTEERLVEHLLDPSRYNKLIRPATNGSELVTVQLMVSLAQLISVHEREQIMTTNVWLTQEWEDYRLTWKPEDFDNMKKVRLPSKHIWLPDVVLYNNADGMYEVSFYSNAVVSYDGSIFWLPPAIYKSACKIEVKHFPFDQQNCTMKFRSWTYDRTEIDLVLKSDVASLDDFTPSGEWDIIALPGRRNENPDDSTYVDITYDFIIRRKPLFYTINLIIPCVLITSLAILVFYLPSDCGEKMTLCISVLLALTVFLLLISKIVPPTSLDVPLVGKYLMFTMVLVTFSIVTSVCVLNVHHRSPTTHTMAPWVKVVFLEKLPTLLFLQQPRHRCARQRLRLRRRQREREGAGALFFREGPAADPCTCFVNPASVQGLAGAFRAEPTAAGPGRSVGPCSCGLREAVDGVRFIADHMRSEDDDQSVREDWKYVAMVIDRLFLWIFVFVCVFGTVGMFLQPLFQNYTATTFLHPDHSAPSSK
T2 sequence (Q01827 whole entry): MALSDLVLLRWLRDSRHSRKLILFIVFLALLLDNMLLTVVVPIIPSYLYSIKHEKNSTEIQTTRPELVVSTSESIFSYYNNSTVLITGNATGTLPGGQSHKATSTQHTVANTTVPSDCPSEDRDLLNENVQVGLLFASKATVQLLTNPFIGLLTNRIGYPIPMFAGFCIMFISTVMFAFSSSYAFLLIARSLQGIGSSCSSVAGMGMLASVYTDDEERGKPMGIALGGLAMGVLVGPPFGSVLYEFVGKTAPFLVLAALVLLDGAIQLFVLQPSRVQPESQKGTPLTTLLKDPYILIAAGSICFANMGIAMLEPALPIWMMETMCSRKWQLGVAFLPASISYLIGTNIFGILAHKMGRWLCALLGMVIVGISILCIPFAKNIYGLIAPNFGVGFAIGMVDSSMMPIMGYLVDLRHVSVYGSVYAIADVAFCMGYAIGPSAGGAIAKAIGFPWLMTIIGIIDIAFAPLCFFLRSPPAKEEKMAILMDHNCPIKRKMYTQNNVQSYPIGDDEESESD
Chain of Synaptic vesicular amine transporter (Homo sapiens, UniProt Q05940) (Q05940 whole entry): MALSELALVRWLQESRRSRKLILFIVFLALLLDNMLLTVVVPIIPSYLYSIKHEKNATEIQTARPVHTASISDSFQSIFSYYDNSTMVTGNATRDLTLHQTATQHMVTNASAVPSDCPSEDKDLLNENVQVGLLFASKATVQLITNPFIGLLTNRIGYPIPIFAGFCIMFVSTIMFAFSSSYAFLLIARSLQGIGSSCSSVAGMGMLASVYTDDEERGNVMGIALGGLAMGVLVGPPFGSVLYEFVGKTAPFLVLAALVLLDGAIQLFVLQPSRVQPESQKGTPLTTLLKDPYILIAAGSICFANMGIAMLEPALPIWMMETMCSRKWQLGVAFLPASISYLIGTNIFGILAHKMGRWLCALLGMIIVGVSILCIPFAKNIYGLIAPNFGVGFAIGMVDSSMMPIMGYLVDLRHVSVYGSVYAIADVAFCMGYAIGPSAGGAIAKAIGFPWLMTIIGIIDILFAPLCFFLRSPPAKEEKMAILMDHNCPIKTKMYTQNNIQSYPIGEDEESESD

Regarding `Cc1ccc(S(=O)(=O)OC(C[C@@H]2CCCC(CC(=O)c3ccccc3)N2C)c2ccccc2)cc1` (single isomer, unassigned), the negative logarithm of the IC50 (pIC50) (as a rule, −log10 of the IC50, conventionally taken in molar units) in test [1] is 8.70. Also, the pKi (usually the negative decadic logarithm of the Ki, by convention in mol/L) in test [2] is 4.79; in test [3], 4.97; in test [4] it was 4.74; in test [5] it was 8.30; in test [6], 4.54.
Take `CN1C(CC(=O)c2ccccc2)CCC[C@H]1CC(OS(=O)(=O)c1ccc(Cl)cc1)c1ccccc1` (single isomer, unassigned): the pKi in test [2] is 5.36; in test [3], 5.49; in test [4] it was less than 4.00; in test [5], 7.80; in test [6] it was 4.97.
Turning to `CCC(=O)OC(C[C@@H]1CCCC(CC(=O)c2ccccc2)N1C)c1ccccc1` (single isomer, unassigned), the pKi is 5.32 in test [7]; 5.31 in test [2]; 5.05 in test [4]; 6.82 in test [5]; 5.16 in test [6].
Turning to `CN1C(CC(=O)c2ccccc2)CCC[C@H]1CC(OS(=O)(=O)c1ccccc1)c1ccccc1` (single isomer, unassigned), the negative-log IC50 (pIC50) in test [1] was 5.80. For the same compound, the negative-log Ki (pKi) is 4.43 in test [2]; 5.46 in test [3]; 4.46 in test [4]; 8.10 in test [5]; 4.97 in test [6].
In the case of `CN1C(CC(=O)c2ccccc2)CCC[C@H]1CC(OC(=O)c1ccccc1)c1ccccc1` (single isomer, unassigned), the pIC50 in test [1] is 6.07. Moreover, the pKi is 5.82 in test [7]; 5.68 in test [2]; less than 4.00 in test [4]; 5.54 in test [5]; 5.64 in test [6].
Consider `CN1[C@@H](CC(=O)c2ccccc2)CCC[C@H]1C[C@H](OC(=O)c1cccs1)c1ccccc1`, for which the pKi is 5.20 in test [7]; 5.01 in test [2]; 4.44 in test [4]; 6.07 in test [5]; 5.52 in test [6].
Consider `CN1[C@@H](CC(=O)c2ccccc2)CCC[C@H]1C[C@H](OS(=O)(=O)c1cccc2ccccc12)c1ccccc1`, for which the pKi is 4.46 in test [2]; 5.39 in test [3]; less than 4.00 in test [4]; 7.77 in test [5]; 5.38 in test [6].
Consider `COc1ccc(C(=O)O[C@@H](C[C@@H]2CCC[C@H](CC(=O)c3ccccc3)N2C)c2ccccc2)cc1`, for which the negative logarithm of the Ki (pKi) is 5.53 in test [7]; 5.69 in test [2]; 4.74 in test [4]; 4.71 in test [5]; 5.42 in test [6].
For `CC(=O)OC(C[C@@H]1CCCC(CC(=O)c2ccccc2)N1C)c1ccccc1` (single isomer, unassigned), in that order: 5.09, 4.50, less than 4.00, 7.15 and 5.33.
As to `CN1C(CC(=O)c2ccccc2)CCC[C@H]1CC(OS(=O)(=O)Cc1ccccc1)c1ccccc1` (single isomer, unassigned), the pKi was 5.34 in test [2]; 5.40 in test [3]; 4.33 in test [4]; 7.89 in test [5]; 4.83 in test [6].
Regarding `Cc1ccc(C(=O)O[C@@H](C[C@@H]2CCC[C@H](CC(=O)c3ccccc3)N2C)c2ccccc2)cc1`, the pKi in test [7] is 5.75; in test [2], 5.82; in test [4], less than 4.00; in test [5], 5.79; in test [6], 5.69.
With `CC(C)S(=O)(=O)OC(C[C@@H]1CCCC(CC(=O)c2ccccc2)N1C)c1ccccc1` (single isomer, unassigned), the pKi in test [2] is 4.79; in test [3] it was 5.68; in test [4], 4.32; in test [5], 7.82; in test [6], 5.34.
With `CCCC(=O)OC(C[C@@H]1CCCC(CC(=O)c2ccccc2)N1C)c1ccccc1` (single isomer, unassigned), the pKi in test [7] was 5.47; in test [2], 4.91; in test [4] it was less than 4.00; in test [5] it was 6.30; in test [6], 5.32.
`CN1[C@@H](CC(=O)c2ccccc2)CCC[C@H]1C[C@H](OS(=O)(=O)c1cccs1)c1ccccc1`: the pKi was 4.74 in test [2]; 5.37 in test [3]; 4.27 in test [4]; 7.89 in test [5]; 4.70 in test [6].
For `CN1[C@@H](CC(=O)c2ccccc2)CCC[C@H]1C[C@H](OS(=O)(=O)c1ccc2ccccc2c1)c1ccccc1`, in that order: 5.30, 5.61, 4.73, 8.00 and 4.87.
The like results for `CCCCS(=O)(=O)OC(C[C@@H]1CCCC(CC(=O)c2ccccc2)N1C)c1ccccc1` (single isomer, unassigned) were, in that order, 5.29, 5.70, 4.39, 7.96 and 4.93.
As for `CC(C)C(=O)OC(C[C@@H]1CCCC(CC(=O)c2ccccc2)N1C)c1ccccc1` (single isomer, unassigned), the pKi in test [7] was 5.58; in test [2], 5.97; in test [4], less than 4.00; in test [5], 7.22; in test [6] it was 5.62.
As for `CN1C(CC(=O)c2ccccc2)CCC[C@H]1CC(OS(=O)(=O)c1ccc([N+](=O)[O-])cc1)c1ccccc1` (single isomer, unassigned), the pKi in test [2] is 4.74; in test [3], 5.37; in test [4] it was 4.27; in test [5], 7.89; in test [6], 4.70.
In test [8], `CN1[C@@H](CCc2cccc3ccccc23)CCC[C@H]1CCc1cccc2ccccc12` showed a pKi of 6.20.
Turning to `CN1C(CC(=O)c2ccccc2)CCC[C@H]1CC(OS(=O)(=O)c1ccc(F)cc1)c1ccccc1` (single isomer, unassigned), the pKi is 5.33 in test [2]; 5.52 in test [3]; 4.62 in test [4]; 7.92 in test [5]; 4.75 in test [6].
